In ChEMBL document CHEMBL4251674, “Bioactivity-Based Molecular Networking for the Discovery of Drug Leads in Natural Product Bioassay-Guided Fractionation” (J Nat Prod, 2018):
Calls of active or inactive are those of the source. The rule behind the calls is not given here.

Tested on: not listed separately
Assay: Selectivity index, ratio of CC50 for African green monkey Vero cells to EC50 for Chikungunya virus 899 infected in African green monkey Vero cells
Type: toxicity
Details: read-out: Selectivity Index
In short: (§1)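 Cell-based CHIKV replication assay in Vero cells. EC50 is the concentration that reduces CHIKV replication by 50%. CC50 is the concentration that reduces natural growth of the host cells by 50%. […]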
With `CCCCC/C=C/C=C\C(=O)O[C@@H]1[C@@H](C)[C@]2(O)[C@@H]3C=C(C)C(=O)[C@H]3CC(CO)=C[C@H]2[C@@H]2C(C)(C)[C@]12OC(=O)C(C)C` the selectivity ratio was 6. `CC/C=C\C/C=C/C=C\C(=O)O[C@@H]1[C@@H](C)[C@]2(O)[C@@H]3C=C(C)C(=O)[C@H]3CC(CO)=C[C@H]2[C@@H]2C(C)(C)[C@]12OC(=O)C(C)C` gave a selectivity ratio of 4. For `CCC/C=C/C=C/C=C\C(=O)O[C@@H]1[C@@H](C)[C@]2(O)[C@@H]3C=C(C)C(=O)[C@H]3CC(CO)=C[C@H]2[C@@H]2C(C)(C)[C@]12OC(=O)C(C)C`, the selectivity ratio was 34. For `CCC/C=C/C=C\C(=O)O[C@@H]1[C@@H](C)[C@]2(O)[C@@H]3C=C(C)C(=O)[C@H]3CC(CO)=C[C@H]2[C@@H]2C(C)(C)[C@]12OC(=O)C(C)C`, the selectivity ratio was 41.

Tested on: Chikungunya virus
Assay: Antiviral activity against Chikungunya virus 899 infected in African green monkey Vero cells assessed as inhibition of virus-induced cytopathic effect after 6 to 7 days by MTS assay
Type: functional, organism-based
Details: not given
In short: as §1
In the case of `C=C1[C@H](OCC(C)C)[C@@H](OC(C)=O)[C@@H](OC(C)=O)C(C)(C)/C=C/[C@H](C)C(=O)[C@@]2(O)C[C@@](C)(OC(C)=O)[C@H](OC(=O)COC(=O)c3ccccc3)[C@@H]2[C@H]1OC(C)=O`, the inhibition is reported as “inactive”. In the case of `C=C1[C@H](O)[C@H]2[C@@H](OC(=O)c3ccccc3)[C@](C)(O)C[C@]2(O)C(=O)[C@@H](C)/C=C/C(C)(C)[C@H](OC(C)=O)[C@H](OC(C)=O)[C@H]1OC(=O)c1ccccc1`, the inhibition is reported as “inactive”. With `C=C1[C@H](OC(=O)c2ccccc2)[C@@H](O)[C@@H](OC(C)=O)C(C)(C)/C=C/[C@H](C)C(=O)[C@@]2(O)C[C@@](C)(OC(C)=O)[C@H](O)[C@@H]2[C@H]1OC(=O)c1ccccc1` the inhibition was “inactive”. With `C=C1[C@H](OC(=O)c2ccccc2)[C@@H](OC(C)=O)[C@@H](OC(C)=O)C(C)(C)/C=C/[C@H](C)C(=O)[C@@]2(O)C[C@@](C)(OC(C)=O)[C@H](O)[C@@H]2[C@H]1OCC(C)C` the inhibition was “inactive”. In the case of `C=C1[C@H](OC(=O)c2ccccc2)[C@@H](OC(C)=O)[C@@H](OC(C)=O)C(C)(C)/C=C/[C@H](C)C(=O)[C@@]2(O)C[C@@](C)(OC(C)=O)[C@H](OC(C)=O)[C@@H]2[C@H]1OCC(C)C`, the inhibition is reported as “inactive”. For `C=C1[C@H](OC(=O)c2ccccc2)[C@@H](OC(C)=O)[C@@H](OC(C)=O)C(C)(C)/C=C/[C@H](C)C(=O)[C@@]2(O)C[C@@](C)(OC(C)=O)[C@H](O)[C@@H]2[C@H]1OC(=O)c1ccccc1`, the inhibition was “inactive”. With `C=C1[C@H](OC(=O)c2ccccc2)[C@@H](OC(C)=O)[C@@H](OC(C)=O)C(C)(C)/C=C/[C@H](C)C(=O)[C@@]2(O)C[C@H](C)[C@H](OC(C)=O)[C@@H]2[C@H]1OCC(C)C` the inhibition was “inactive”. With `CC(=O)O[C@H]1[C@@H](OC(C)=O)C(C)(C)/C=C/[C@@](C)(O)C(=O)[C@@]2(OC(C)=O)C[C@@](C)(OC(C)=O)[C@H](OC(C)=O)[C@@H]2[C@H]2OC(=O)CC[C@@]2(OC(C)=O)[C@@H]1OCC(C)C` the inhibition was “inactive”. For `C=C1[C@H](OC(=O)c2ccccc2)[C@@H](OC(C)=O)[C@@H](OC(=O)c2cccnc2)C(C)(C)/C=C/[C@H](C)C(=O)[C@@]2(OC(C)=O)C[C@@](C)(OC(=O)c3cccnc3)[C@H](OC(C)=O)[C@@H]2[C@H]1OC(C)=O`, the inhibition was “inactive”. With `CC(=O)O[C@H]1[C@@H](OC(C)=O)C(C)(C)/C=C/[C@@](C)(O)C(=O)[C@@]2(O)C[C@@](C)(OC(C)=O)[C@H](OC(C)=O)[C@@H]2[C@H]2OC(=O)CC[C@@]2(OC(C)=O)[C@@H]1OCC(C)C` the inhibition was “inactive”. For `C=C1[C@H](OCC(C)C)[C@@H](OC(C)=O)[C@@H](OC(=O)c2cccnc2)C(C)(C)/C=C/[C@H](C)C(=O)[C@@]2(OC(C)=O)C[C@@](C)(OC(=O)c3cccnc3)[C@H](OC(C)=O)[C@@H]2[C@H]1OC(C)=O`, the inhibition was “inactive”. With `C=C1[C@H](OC(=O)c2ccccc2)[C@@H](OC(C)=O)[C@@H](OC(C)=O)C(C)(C)/C=C/[C@H](C)C(=O)[C@@]2(O)C[C@@](C)(OC(C)=O)[C@H](OCC(C)C)[C@@H]2[C@H]1OCC(C)C` the inhibition was “inactive”. In the case of `CC(=O)O[C@H]1[C@@H](OC(C)=O)C(C)(C)/C=C/[C@H](C)C(=O)[C@@]2(OC(C)=O)C[C@@](C)(OC(C)=O)[C@H](O)[C@@H]2[C@H]2OC(=O)CC[C@@]2(OC(C)=O)[C@@H]1OCC(C)C`, the inhibition is reported as “inactive”. For `C=C1[C@H](OCC(C)C)[C@@H](OC(C)=O)[C@@H](OC(C)=O)C(C)(C)/C=C/[C@H](C)C(=O)[C@@]2(O)C[C@@](C)(OC(C)=O)[C@H](OC(=O)c3ccccc3)[C@@H]2[C@H]1OCC(C)C`, the inhibition was “inactive”. For `C=C1[C@H](OC(=O)c2ccccc2)[C@@H](OC(C)=O)[C@@H](OC(=O)c2cccnc2)C(C)(C)/C=C/[C@H](C)C(=O)[C@@]2(O)C[C@@](C)(OC(=O)c3cccnc3)[C@H](OC(C)=O)[C@@H]2[C@H]1OC(C)=O`, the inhibition was “inactive”. In the case of `C=C1[C@H](OC(=O)c2ccccc2)[C@@H](OC(C)=O)[C@@H](OC(=O)c2cccnc2)C(C)(C)/C=C/[C@H](C)C(=O)[C@@]2(O)C[C@@](C)(OC(=O)c3cccnc3)[C@H](OC(C)=O)[C@@H]2[C@H]1OCC(C)C`, the inhibition is reported as “inactive”. For `CC(=O)O[C@H]1[C@@H](OC(C)=O)C(C)(C)/C=C/[C@@](C)(O)C(=O)[C@@]2(O)C[C@@](C)(OC(C)=O)[C@H](OC(C)=O)[C@@H]2[C@H]2OC(=O)CC[C@@]2(OCC(C)C)[C@@H]1OCC(C)C`, the inhibition was “inactive”. In the case of `C=C1[C@H](OC(=O)c2ccccc2)[C@@H](OC(C)=O)[C@@H](OC(C)=O)C(C)(C)/C=C/[C@H](C)C(=O)[C@@]2(O)C[C@@](C)(O)[C@H](OC(C)=O)[C@@H]2[C@H]1OCC(C)C`, the inhibition is reported as “inactive”.

Same assay, conditions: Chikungunya virus, 899, Vero
`CCCCC/C=C/C=C\C(=O)O[C@@H]1[C@@H](C)[C@]2(O)[C@@H]3C=C(C)C(=O)[C@H]3CC(CO)=C[C@H]2[C@@H]2C(C)(C)[C@]12OC(=O)C(C)C` gave an EC50 of 900 nM. `CC/C=C\C/C=C/C=C\C(=O)O[C@@H]1[C@@H](C)[C@]2(O)[C@@H]3C=C(C)C(=O)[C@H]3CC(CO)=C[C@H]2[C@@H]2C(C)(C)[C@]12OC(=O)C(C)C` showed an EC50 of 12600 nM. With `CCC/C=C/C=C/C=C\C(=O)O[C@@H]1[C@@H](C)[C@]2(O)[C@@H]3C=C(C)C(=O)[C@H]3CC(CO)=C[C@H]2[C@@H]2C(C)(C)[C@]12OC(=O)C(C)C` the EC50 was 400 nM. In the case of `CCC/C=C/C=C\C(=O)O[C@@H]1[C@@H](C)[C@]2(O)[C@@H]3C=C(C)C(=O)[C@H]3CC(CO)=C[C@H]2[C@@H]2C(C)(C)[C@]12OC(=O)C(C)C`, the EC50 is reported as 600 nM.
